Assay results: ChEMBL document CHEMBL3779892, “Increasing the binding affinity of VEGFR-2 inhibitors by extending their hydrophobic interaction with the active site: Design, synthesis and biological evaluation of 1-substituted-4-(4-methoxybenzyl)phthalazine derivatives” (Eur J Med Chem, 2016)

Assays:
Assay type in all cases: functional
[1] = Growth inhibition of human BT549 cells at 10 uM after 48 hrs by sulforhodamine B assay; conditions: BT-549, 48 h, read-out: GI
How it was run: (§1)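 Run at NCI on the 60-line panel. Cells grown in RPMI 1640 with 5% FBS and 2 mM L-glutamine, plated at 5000–40,000 cells/well by doubling time, and held 24 h at 37 °C before dosing. Drug (DMSO stock) given at a single final 10 µM in triplicate wells for 48 h. Adherent cells fixed with cold TCA (10% final), suspension cells with 16% TCA. SRB stain read at 515 nm. Percent growth from Tz, C and Ti.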

[2] = tested on: T47D; assay: Growth inhibition of human T47D cells at 10 uM after 48 hrs by sulforhodamine B assay; conditions: read-out: GI
How it was run: (§2)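 NCI-60 panel, adherent cells grown in RPMI 1640 with 5% FBS and 2 mM L-glutamine, plated at 5000–40,000 cells/well and preincubated 24 h at 37 °C, 5% CO2. 10 µM final compound from DMSO stock, triplicate wells, 48 h. Fixed with cold TCA (10% final, 60 min, 4 °C) and stained with 0.4% SRB. Absorbance read at 515 nm; growth calculated against time-zero and control wells.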

[3] = Growth inhibition of human MOLT4 cells at 10 uM after 48 hrs by sulforhodamine B assay; conditions: MOLT-4, 48 h, read-out: GI; how it was run: as §1
[4] = Growth inhibition of human RPMI8226 cells at 10 uM after 48 hrs by sulforhodamine B assay; conditions: RPMI-8226, 48 h, read-out: GI; how it was run: as §1
[5] = Growth inhibition of human HOP62 cells at 10 uM after 48 hrs by sulforhodamine B assay; conditions: HOP-62, 48 h, read-out: GI; how it was run: as §1
[6] = tested on: NCI-H322M; assay: Growth inhibition of human NCI-H322M cells at 10 uM after 48 hrs by sulforhodamine B assay; conditions: read-out: GI; how it was run: as §1
[7] = Growth inhibition of human COLO205 cells at 10 uM after 48 hrs by sulforhodamine B assay; conditions: COLO 205, 48 h, read-out: GI; how it was run: as §1
[8] = Growth inhibition of human HCC2998 cells at 10 uM after 48 hrs by sulforhodamine B assay; conditions: HCC 2998, 48 h, read-out: GI; how it was run: as §1
[9] = Growth inhibition of human HCT116 cells at 10 uM after 48 hrs by sulforhodamine B assay; conditions: HCT-116, 48 h, read-out: GI; how it was run: as §1
[10] = Growth inhibition of human HCT15 cells at 10 uM after 48 hrs by sulforhodamine B assay; conditions: HCT-15, 48 h, read-out: GI; how it was run: as §1
[11] = Growth inhibition of human SF539 cells at 10 uM after 48 hrs by sulforhodamine B assay; conditions: SF-539, 48 h, read-out: GI; how it was run: as §1
[12] = tested on: U-251; assay: Growth inhibition of human U251 cells at 10 uM after 48 hrs by sulforhodamine B assay; conditions: U-251, 48 h, read-out: GI; how it was run: as §2
[13] = Growth inhibition of human LOXIMVI cells at 10 uM after 48 hrs by sulforhodamine B assay; conditions: LOX IMVI, read-out: GI; how it was run: as §1
[14] = tested on: Malme-3M; assay: Growth inhibition of human MALME-3M cells at 10 uM after 48 hrs by sulforhodamine B assay; conditions: read-out: GI; how it was run: as §1
[15] = Growth inhibition of human UACC257 cells at 10 uM after 48 hrs by sulforhodamine B assay; conditions: UACC-257, 48 h, read-out: GI; how it was run: as §2
[16] = Growth inhibition of human IGROV1 cells at 10 uM after 48 hrs by sulforhodamine B assay; conditions: IGROV-1, 48 h, read-out: GI; how it was run: as §1
[17] = Growth inhibition of human OVCAR4 cells at 10 uM after 48 hrs by sulforhodamine B assay; conditions: OVCAR-4, 48 h, read-out: GI; how it was run: as §1
[18] = Growth inhibition of human SKOV3 cells at 10 uM after 48 hrs by sulforhodamine B assay; conditions: SK-OV-3, 48 h, read-out: GI; how it was run: as §1
[19] = tested on: 786-0; assay: Growth inhibition of human 786-0 cells at 10 uM after 48 hrs by sulforhodamine B assay; conditions: 786-0, 48 h, read-out: GI; how it was run: as §1
[20] = Growth inhibition of human Caki1 cells at 10 uM after 48 hrs by sulforhodamine B assay; conditions: CAKI-1, 48 h, read-out: GI; how it was run: as §1
[21] = Growth inhibition of human RXF393 cells at 10 uM after 48 hrs by sulforhodamine B assay; conditions: RXF 393, 48 h, read-out: GI; how it was run: as §1
[22] = tested on: SN12C; assay: Growth inhibition of human SN12C cells at 10 uM after 48 hrs by sulforhodamine B assay; conditions: read-out: GI; how it was run: as §1
[23] = Growth inhibition of human TK10 cells at 10 uM after 48 hrs by sulforhodamine B assay; conditions: TK-10, 48 h, read-out: GI; how it was run: as §2
[24] = tested on: MCF7; assay: Growth inhibition of human MCF7 cells at 10 uM after 48 hrs by sulforhodamine B assay; conditions: MCF7, 48 h, read-out: GI; how it was run: as §1

COc1ccc(Cc2nnc(Nc3ccc(NC(=O)Nc4cccc(Cl)c4)cc3)c3ccccc23)cc1
inhibition of growth at 10 µM [1]: < 30% | inhibition of growth at 10 µM [2]: 39% | inhibition of growth at 10 µM [3]: < 30% | inhibition of growth at 10 µM [4]: 31% | inhibition of growth at 10 µM [5]: < 30% | inhibition of growth at 10 µM [6]: < 30% | inhibition of growth at 10 µM [7]: < 30% | inhibition of growth at 10 µM [8]: < 30% | inhibition of growth at 10 µM [9]: 37% | inhibition of growth at 10 µM [10]: < 30% | inhibition of growth at 10 µM [11]: < 30% | inhibition of growth at 10 µM [12]: < 30% | inhibition of growth at 10 µM [13]: < 30% | inhibition of growth at 10 µM [14]: < 30% | inhibition of growth at 10 µM [15]: < 30% | inhibition of growth at 10 µM [16]: < 30% | inhibition of growth at 10 µM [17]: < 30% | inhibition of growth at 10 µM [18]: < 30% | inhibition of growth at 10 µM [19]: 35% | inhibition of growth at 10 µM [20]: < 30% | inhibition of growth at 10 µM [21]: 40% | inhibition of growth at 10 µM [22]: < 30% | inhibition of growth at 10 µM [23]: < 30% | inhibition of growth at 10 µM [24]: < 30%

COc1ccc(Cc2nnc(Nc3ccc(NC(=O)Nc4ccc(Cl)cc4)cc3)c3ccccc23)cc1
inhibition of growth at 10 µM [1]: 37% | inhibition of growth at 10 µM [2]: 37% | inhibition of growth at 10 µM [3]: 44% | inhibition of growth at 10 µM [4]: 75% | inhibition of growth at 10 µM [5]: < 30% | inhibition of growth at 10 µM [6]: < 30% | inhibition of growth at 10 µM [7]: < 30% | inhibition of growth at 10 µM [8]: < 30% | inhibition of growth at 10 µM [9]: 42% | inhibition of growth at 10 µM [10]: 41% | inhibition of growth at 10 µM [11]: 41% | inhibition of growth at 10 µM [12]: 48% | inhibition of growth at 10 µM [13]: < 30% | inhibition of growth at 10 µM [14]: < 30% | inhibition of growth at 10 µM [15]: < 30% | inhibition of growth at 10 µM [16]: < 30% | inhibition of growth at 10 µM [17]: < 30% | inhibition of growth at 10 µM [18]: < 30% | inhibition of growth at 10 µM [19]: 58% | inhibition of growth at 10 µM [20]: < 30% | inhibition of growth at 10 µM [21]: 79% | inhibition of growth at 10 µM [22]: < 30% | inhibition of growth at 10 µM [23]: < 30% | inhibition of growth at 10 µM [24]: 33%

COc1ccc(Cc2nnc(Nc3ccc(NC(=O)Nc4ccc(Cl)c(C(F)(F)F)c4)cc3)c3ccccc23)cc1
inhibition of growth at 10 µM [1]: < 30% | inhibition of growth at 10 µM [2]: 47% | inhibition of growth at 10 µM [3]: 50% | inhibition of growth at 10 µM [4]: 66% | inhibition of growth at 10 µM [5]: < 30% | inhibition of growth at 10 µM [6]: 30% | inhibition of growth at 10 µM [7]: 30% | inhibition of growth at 10 µM [8]: < 30% | inhibition of growth at 10 µM [9]: 53% | inhibition of growth at 10 µM [10]: 40% | inhibition of growth at 10 µM [11]: < 30% | inhibition of growth at 10 µM [12]: 51% | inhibition of growth at 10 µM [13]: 32% | inhibition of growth at 10 µM [14]: < 30% | inhibition of growth at 10 µM [15]: < 30% | inhibition of growth at 10 µM [16]: 53% | inhibition of growth at 10 µM [17]: 60% | inhibition of growth at 10 µM [18]: 38% | inhibition of growth at 10 µM [19]: 62% | inhibition of growth at 10 µM [20]: < 30% | inhibition of growth at 10 µM [21]: 72% | inhibition of growth at 10 µM [22]: < 30% | inhibition of growth at 10 µM [23]: < 30% | inhibition of growth at 10 µM [24]: 46%

COc1ccc(Cc2nnc(Nc3ccc(NC(=O)Nc4ccccc4Cl)cc3)c3ccccc23)cc1
inhibition of growth at 10 µM [1]: < 30% | inhibition of growth at 10 µM [2]: 52% | inhibition of growth at 10 µM [3]: < 30% | inhibition of growth at 10 µM [4]: 33% | inhibition of growth at 10 µM [5]: < 30% | inhibition of growth at 10 µM [6]: < 30% | inhibition of growth at 10 µM [7]: < 30% | inhibition of growth at 10 µM [8]: < 30% | inhibition of growth at 10 µM [9]: < 30% | inhibition of growth at 10 µM [10]: < 30% | inhibition of growth at 10 µM [11]: < 30% | inhibition of growth at 10 µM [12]: < 30% | inhibition of growth at 10 µM [13]: < 30% | inhibition of growth at 10 µM [14]: < 30% | inhibition of growth at 10 µM [15]: < 30% | inhibition of growth at 10 µM [16]: < 30% | inhibition of growth at 10 µM [17]: < 30% | inhibition of growth at 10 µM [18]: < 30% | inhibition of growth at 10 µM [19]: 41% | inhibition of growth at 10 µM [20]: < 30% | inhibition of growth at 10 µM [21]: 48% | inhibition of growth at 10 µM [22]: < 30% | inhibition of growth at 10 µM [23]: < 30% | inhibition of growth at 10 µM [24]: 32%
